Legend:
[1] = Growth inhibition of human KYSE-150 cells after 48 hrs by MTT assay; format: functional; conditions: KYSE-150, 48 h
How it was run: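 Cells were seeded at 5000/well in RPMI 1640 with 10% FBS and allowed to attach overnight, then exposed for 48 h at 37 °C in 5% CO2. MTT was added for 3 h, and the dye was solubilized in HCl–2-propanol and read at 560 nm (reference 750 nm).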

[2] = target: T1, Lysine-specific demethylase 7A (Homo sapiens, UniProt Q6ZMT4); assay: Inhibition of KDM7A (unknown origin) using K27me2 peptide as substrate by MALDI assay
T1 sequence (Q6ZMT4 whole entry): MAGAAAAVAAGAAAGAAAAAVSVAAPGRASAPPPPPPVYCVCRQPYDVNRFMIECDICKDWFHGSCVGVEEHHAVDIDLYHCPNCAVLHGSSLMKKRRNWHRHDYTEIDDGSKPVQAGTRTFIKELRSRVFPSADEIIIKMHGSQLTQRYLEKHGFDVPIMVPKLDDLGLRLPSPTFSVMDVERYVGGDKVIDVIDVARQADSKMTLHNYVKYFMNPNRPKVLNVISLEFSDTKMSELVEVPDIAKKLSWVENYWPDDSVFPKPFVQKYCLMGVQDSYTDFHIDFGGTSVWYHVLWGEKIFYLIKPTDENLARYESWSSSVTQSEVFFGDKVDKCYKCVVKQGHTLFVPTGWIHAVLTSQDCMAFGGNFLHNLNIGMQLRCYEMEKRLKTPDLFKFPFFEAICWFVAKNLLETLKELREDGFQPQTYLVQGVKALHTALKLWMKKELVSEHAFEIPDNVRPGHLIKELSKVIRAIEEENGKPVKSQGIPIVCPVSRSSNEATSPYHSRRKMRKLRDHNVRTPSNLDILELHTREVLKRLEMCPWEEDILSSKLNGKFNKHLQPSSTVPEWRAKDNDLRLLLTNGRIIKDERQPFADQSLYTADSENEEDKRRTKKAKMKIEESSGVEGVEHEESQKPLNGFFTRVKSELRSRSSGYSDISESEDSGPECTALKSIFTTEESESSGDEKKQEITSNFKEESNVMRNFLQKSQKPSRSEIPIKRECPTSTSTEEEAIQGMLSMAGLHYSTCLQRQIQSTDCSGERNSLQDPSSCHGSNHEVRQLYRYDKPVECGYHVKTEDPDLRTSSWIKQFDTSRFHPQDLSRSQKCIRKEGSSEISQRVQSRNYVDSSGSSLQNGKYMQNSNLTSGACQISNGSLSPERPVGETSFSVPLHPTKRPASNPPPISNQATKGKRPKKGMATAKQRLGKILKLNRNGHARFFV

[3] = target: T2, Lysine-specific demethylase 4A (Homo sapiens, UniProt O75164); assay: Inhibition of KDM4A (unknown origin) using H3K9me3 peptide and 2-oxoglutarate as substrate after 1 hr by FDH-coupled assay
T2 sequence (O75164 whole entry): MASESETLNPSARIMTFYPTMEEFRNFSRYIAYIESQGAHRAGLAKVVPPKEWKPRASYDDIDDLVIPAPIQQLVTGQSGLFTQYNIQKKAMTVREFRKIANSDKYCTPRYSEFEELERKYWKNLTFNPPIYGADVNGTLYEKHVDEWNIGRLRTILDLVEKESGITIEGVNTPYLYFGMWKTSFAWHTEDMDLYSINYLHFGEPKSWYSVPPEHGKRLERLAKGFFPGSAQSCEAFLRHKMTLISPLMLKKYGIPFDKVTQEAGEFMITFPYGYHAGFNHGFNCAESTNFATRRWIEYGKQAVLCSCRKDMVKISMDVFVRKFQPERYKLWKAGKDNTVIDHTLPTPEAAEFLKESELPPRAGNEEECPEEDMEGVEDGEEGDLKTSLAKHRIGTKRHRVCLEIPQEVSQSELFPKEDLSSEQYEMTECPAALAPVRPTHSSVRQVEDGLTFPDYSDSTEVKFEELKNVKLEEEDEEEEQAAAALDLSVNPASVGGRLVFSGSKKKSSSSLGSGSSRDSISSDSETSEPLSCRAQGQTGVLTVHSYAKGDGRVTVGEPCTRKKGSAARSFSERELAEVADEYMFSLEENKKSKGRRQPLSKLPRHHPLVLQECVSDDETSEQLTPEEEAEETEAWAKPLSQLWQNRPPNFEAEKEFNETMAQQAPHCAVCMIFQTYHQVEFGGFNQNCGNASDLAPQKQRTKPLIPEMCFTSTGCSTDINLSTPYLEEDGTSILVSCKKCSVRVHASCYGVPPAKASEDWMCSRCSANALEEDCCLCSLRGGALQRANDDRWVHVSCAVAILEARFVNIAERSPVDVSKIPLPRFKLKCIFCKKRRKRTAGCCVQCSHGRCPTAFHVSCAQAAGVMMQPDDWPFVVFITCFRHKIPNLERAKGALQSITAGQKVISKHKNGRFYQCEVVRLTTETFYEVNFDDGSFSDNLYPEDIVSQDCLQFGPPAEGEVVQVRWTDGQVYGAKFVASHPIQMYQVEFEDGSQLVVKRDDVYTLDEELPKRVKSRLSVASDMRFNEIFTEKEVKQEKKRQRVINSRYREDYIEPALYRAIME
How it was run: (§1)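 Run as the FDH-coupled KDM4C format, with compounds in DMSO and activity relative to a DMSO control. KDM4A was used at 0.37 mg/mL final with H3K9me3 peptide. KDM5A was used at 0.64 mg/mL final with H3K4me3 peptide. Values are means of two experiments.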

[4] = target: Lysine-specific demethylase 5A (Homo sapiens, UniProt P29375); assay: Inhibition of KDM5A (unknown origin) using H3K4me3 peptide and 2-oxoglutarate as substrate after 1 hr by FDH-coupled assay; how it was run: as §1
Chain of Lysine-specific demethylase 5A (P29375 whole entry): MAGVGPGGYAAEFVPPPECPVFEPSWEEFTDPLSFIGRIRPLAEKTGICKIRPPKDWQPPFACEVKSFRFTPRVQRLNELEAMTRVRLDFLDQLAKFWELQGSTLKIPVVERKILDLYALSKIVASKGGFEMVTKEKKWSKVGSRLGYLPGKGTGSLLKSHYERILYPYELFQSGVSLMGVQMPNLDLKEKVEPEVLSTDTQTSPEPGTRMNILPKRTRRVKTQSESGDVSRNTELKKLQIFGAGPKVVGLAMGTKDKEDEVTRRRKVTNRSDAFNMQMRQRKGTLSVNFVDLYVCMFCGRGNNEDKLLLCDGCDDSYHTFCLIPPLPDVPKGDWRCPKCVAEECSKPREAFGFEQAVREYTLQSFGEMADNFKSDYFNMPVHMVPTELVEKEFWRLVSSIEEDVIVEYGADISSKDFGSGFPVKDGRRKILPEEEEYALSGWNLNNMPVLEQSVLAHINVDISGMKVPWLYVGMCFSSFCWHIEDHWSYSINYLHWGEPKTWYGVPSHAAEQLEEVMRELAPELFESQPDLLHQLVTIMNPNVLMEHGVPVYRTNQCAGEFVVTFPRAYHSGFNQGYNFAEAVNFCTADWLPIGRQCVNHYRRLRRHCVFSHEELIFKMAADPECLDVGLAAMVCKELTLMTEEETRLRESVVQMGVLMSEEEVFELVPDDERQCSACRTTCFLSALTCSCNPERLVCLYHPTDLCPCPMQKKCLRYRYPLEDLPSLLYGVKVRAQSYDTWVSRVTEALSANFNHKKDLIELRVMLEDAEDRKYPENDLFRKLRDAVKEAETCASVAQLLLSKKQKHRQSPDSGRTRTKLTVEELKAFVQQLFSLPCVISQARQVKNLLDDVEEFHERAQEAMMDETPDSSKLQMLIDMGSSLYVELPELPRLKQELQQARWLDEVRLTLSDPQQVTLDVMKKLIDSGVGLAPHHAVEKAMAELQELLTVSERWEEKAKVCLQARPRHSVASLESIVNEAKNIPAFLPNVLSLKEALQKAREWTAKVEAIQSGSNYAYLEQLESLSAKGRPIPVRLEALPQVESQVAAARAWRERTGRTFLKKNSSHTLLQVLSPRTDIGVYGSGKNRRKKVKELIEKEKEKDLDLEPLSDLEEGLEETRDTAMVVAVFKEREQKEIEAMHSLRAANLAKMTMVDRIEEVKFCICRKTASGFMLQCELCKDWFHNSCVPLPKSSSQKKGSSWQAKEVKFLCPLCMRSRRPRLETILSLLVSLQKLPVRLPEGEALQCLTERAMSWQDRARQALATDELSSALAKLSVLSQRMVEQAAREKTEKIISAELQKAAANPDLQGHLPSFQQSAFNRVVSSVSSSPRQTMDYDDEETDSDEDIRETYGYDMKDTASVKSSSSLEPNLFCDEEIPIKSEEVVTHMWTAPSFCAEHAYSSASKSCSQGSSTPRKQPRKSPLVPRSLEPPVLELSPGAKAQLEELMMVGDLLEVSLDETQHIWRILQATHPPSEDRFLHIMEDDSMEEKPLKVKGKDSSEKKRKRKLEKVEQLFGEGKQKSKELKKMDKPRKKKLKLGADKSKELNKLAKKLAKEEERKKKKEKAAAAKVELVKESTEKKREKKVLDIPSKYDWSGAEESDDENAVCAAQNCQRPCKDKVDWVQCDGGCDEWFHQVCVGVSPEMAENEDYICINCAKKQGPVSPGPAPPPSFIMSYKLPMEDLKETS

SMILES | GI50 [1] [µM] | IC50 [2] [µM] | IC50 [3] [µM] | IC50 [4] [µM]
O=C(O)CCN(O)C(=O)CCCCCCCCC1CC1 | 16 | 0.2 | > 120 | 55
CN(C)CCCCCCCCC(=O)N(O)CCC(=O)O | > 470 | 1.6 | 0.8 | 13

Source: ChEMBL document CHEMBL2424657, “Identification of the KDM2/7 histone lysine demethylase subfamily inhibitor and its antiproliferative activity” (J Med Chem, 2013)
